M1 antag – human CHRM1 antagonism; P11229; CHO-K1 hM1, Fluo-8 calcium fluorescence, ACh EC80 antagonist; inhibition, % at 3 µM; hit rate 1.3% among 360,000; AID 588852;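 active = percent inhibition above its own plate's cutoff, namely the mean of that plate's compound wells plus 3 SD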;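 also: peak over basal fluorescence ratio during 140 s after agonist addition; 0% = ACh EC80 plus DMSO and 100% = DMSO alone without agonist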
HTR2A ag – agonists of mouse serotonin 5-HT2A receptor (HTR2A). CHO-K1 mHTR2A beta-arrestin complementation, luminescence; percent of 30 µM serotonin response. activation, % at 7.6 µM. hit rate 0.66% among 360,000. AID 624169;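 active = activation above a run cutoff, the mean activation of all tested compounds plus 3 SD, cut at about 14% in these data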;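 also: 0% = plate median of compound wells and 100% = 30 µM serotonin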
Target sequence (P35363 whole entry, looked up): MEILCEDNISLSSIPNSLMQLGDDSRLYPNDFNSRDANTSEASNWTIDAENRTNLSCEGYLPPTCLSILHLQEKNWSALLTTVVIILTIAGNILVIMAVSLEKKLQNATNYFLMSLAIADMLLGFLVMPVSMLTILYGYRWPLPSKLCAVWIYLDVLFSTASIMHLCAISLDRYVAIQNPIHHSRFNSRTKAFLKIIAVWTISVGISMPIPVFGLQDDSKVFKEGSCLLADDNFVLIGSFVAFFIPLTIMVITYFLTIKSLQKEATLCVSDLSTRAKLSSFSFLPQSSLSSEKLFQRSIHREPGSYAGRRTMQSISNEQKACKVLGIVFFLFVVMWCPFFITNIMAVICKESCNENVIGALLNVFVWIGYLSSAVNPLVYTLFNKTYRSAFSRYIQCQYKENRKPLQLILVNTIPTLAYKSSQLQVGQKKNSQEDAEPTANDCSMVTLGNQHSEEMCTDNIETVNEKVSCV
TAAR1 antagonist – antagonists of human TAAR1; AID 624466; hit rate 1.5% among 360,000; inhibition, % at 3 µM; CHO RD-HGA16 TAAR1, Fluo-8 calcium fluorescence, antagonist; Q96RJ0;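 active = inhibition above a per-plate cutoff, the mean inhibition of test compounds on that plate plus 3 SD, cut at about 49% in these data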;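 also: 0% = DMSO plus EC80 beta-PEA response and 100% = DMSO alone without agonist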
Target sequence (Q96RJ0 whole entry, looked up): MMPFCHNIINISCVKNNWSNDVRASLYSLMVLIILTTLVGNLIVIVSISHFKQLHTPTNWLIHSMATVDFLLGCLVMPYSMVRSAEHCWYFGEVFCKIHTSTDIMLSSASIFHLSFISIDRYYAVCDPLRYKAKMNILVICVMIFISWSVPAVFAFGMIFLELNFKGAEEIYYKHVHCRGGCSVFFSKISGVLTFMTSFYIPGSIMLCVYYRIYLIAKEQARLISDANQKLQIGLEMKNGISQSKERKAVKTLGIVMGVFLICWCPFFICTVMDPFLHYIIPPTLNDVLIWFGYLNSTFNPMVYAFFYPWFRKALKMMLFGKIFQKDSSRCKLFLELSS
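Assay system: RD-HGA16 CHO cells with stable hTAAR1 and Gα16 / Reagent: EC80 β-phenethylamine stimulus / Doses: 3 µM, single point / Timing: dye loading 75 min at 37 °C, then 30 min room temperature / Measured by: Fluo-8 intracellular calcium dye fluorescence, real-time kinetic reads / Controls: vehicle wells and EC80 agonist wells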
M1 PAM – positive allosteric modulators of human M1 muscarinic receptor; activation, % at 3 µM; hit rate 0.088% among 360,000; CHO-K1 hM1, Fluo-8 calcium fluorescence, ACh EC20; 0% = ACh EC20, 100% = maximal ACh; in the data active = activation above about 19%, passing the limit was not always enough
M1 ag – human M1 muscarinic receptor agonism. P11229. hit rate 0.33% among 360,000. AID 588814. activation, % at 3 µM. CHO-K1 hM1, Fluo-8 calcium fluorescence, agonist mode; 0% DMSO, 100% acetylcholine EC100;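 active = activation above the run's mean compound activation plus 3 SD, cut at about 16% in these data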;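 also: peak over basal fluorescence ratio within a 140 s kinetic read after compound addition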
TAAR1 agonist – agonists of human TAAR1; Q96RJ0; CHO RD-HGA16 TAAR1, Fluo-8 calcium fluorescence; vehicle wells 0%, saturating PEA agonist 100%; activation, % at 3 µM; hit rate 0.99% among 360,000; AID 624467;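 active = activation above the mean activation of all test compounds in the run plus 3 SD, cut at about 38% in these data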
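Test system: RD-HGA16 (CHO) cells co-expressing Gα16 and hTAAR1 | Doses: Single dose, 3 µM | Schedule: 17-24 h seeding, 75 min 37 °C dye, 30 min RT | Evaluation: % activation from peak over basal fluorescence ratio, DMSO-to-PEA scaled | Technique: Kinetic Fluo-8 calcium fluorescence | Benchmarks: Low control DMSO, high control PEA (EC100)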
nonsel antag count – counter-screen for TAAR1 antagonists: nonselective antagonists. hit rate 77% among 2,400. shares compounds with TAAR1 antagonist. inhibition, % at 3 µM. counterscreen cell line, calcium fluorescence, antagonist mode; in the data active = inhibition above about 22%;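 also: CHO-Ga16 host cells stimulated with ATP at an EC80 level; 0% = agonist EC80 plus vehicle and 100% = vehicle without agonist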
TAAR1 ant conf – confirmation of human TAAR1 antagonists; hit rate 40% among 2,400; shares compounds with TAAR1 antagonist; inhibition, % at 3 µM; AID 651785; TAAR1-expressing cells, fluorescence antagonist read-out; in the data active = inhibition above about 49%;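 also: CHO-Ga16 host cells challenged with agonist PEA near its EC80; 0% = agonist at EC80 plus vehicle and 100% = vehicle with no agonist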
Ga16 nonsel ag – nonselective Ga16 agonism, counter-screen; shares compounds with TAAR1 antagonist; Ga16-expressing cells, calcium fluorescence, agonist counterscreen; AID 651953; hit rate 18% among 2,400; activation, % at 3 µM; in the data active = activation above about 12%;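 also: 0% = vehicle wells and 100% = saturating stimulus response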
TAAR1 ag counter – activates human TAAR1 in antagonist counter-screen; hit rate 2% among 2,400; activation, % at 3 µM; shares compounds with TAAR1 antagonist; hTAAR1 cell line, fluorescence activation, agonist mode; in the data active = activation above about 37%;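 also: CHO cells stably expressing TAAR1 with calcium dye readout; 0% = DMSO vehicle and 100% = full agonist response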
Starred values were filed as active, the others as inactive; · = no result shown. Shown are actives, neighbours in structure and some others; about 3.9% of the full set was active somewhere.

SMILES | M1 antag | HTR2A ag | TAAR1 antagonist | M1 PAM | M1 ag | TAAR1 agonist | nonsel antag count | TAAR1 ant conf | Ga16 nonsel ag | TAAR1 ag counter
O=C(Nc1cccnc1)c1sc(Nc2ccccc2)nc1-c1ccccc1 | 14.9 | -5.3 | 58.6* | -9.7 | -6.8 | 13.7 | 34.4* | 36.8 | 8.3 | 10.9
Cc1cc(C)n2nc(C(=O)OCC(=O)N(C)C3CCCCC3)nc2n1 | -10.1 | 12.3 | 7.3 | 5.5 | -2.1 | 0.5 | · | · | · | ·
CCn1c(CNC(=O)COc2ccc(C(C)C)cc2)nnc1SCC(=O)Nc1ccccc1F | -12.8 | 0.8 | 5.7 | 10.1 | -1.8 | 15.9 | · | · | · | ·
Fc1ccc2nc(-c3ccc(CN4CCC(c5nc6ccccc6[nH]5)CC4)cc3)c(-c3ccccc3)nc2c1 | · | · | 53.7* | · | · | 18.8 | 47.1* | 54.9* | 21.3* | 34.5
CC(C)=N/N=C1/NC(=O)C(c2ccc(Cl)cc2)S1 (configuration not stated) | -14.7 | -2.5 | 54.6* | 5.8 | -0.7 | 27.4 | 0.7 | -2.9 | 2.6 | 3.0
CC1=CC2(C)NC(=O)C(C)C12 (configuration not stated) | -12.3 | 0.3 | -6.5 | 8.3 | -1.9 | 0.8 | · | · | · | ·
CC(=O)Nc1sc(N/N=C/c2ccc(C)cc2)nc1-c1ccc(C)cc1 | 6.9 | 3.8 | 53.2* | -1.2 | -0.6 | 1.9 | 4.1 | 10.7 | 4.0 | 9.7
CC1(Cc2ccccc2Cl)C(=O)Nc2c(Cl)ccc(Cl)c21 (configuration not stated) | -3.3 | 0.5 | 56.8* | 6.2 | 1.1 | 3.0 | 0.0 | 31.9 | 15.3* | 31.7
O=C(CN1CCN(c2ccccn2)CC1)Nc1ccc([N+](=O)[O-])cc1C(=O)Nc1ccccc1F | 14.0 | 9.0 | 57.1* | 6.3 | -2.1 | 2.8 | 16.7 | 39.6 | 16.2* | 5.1
CC(=O)Nc1ccc(S(=O)(=O)NC(C(=O)O)C(C)O)cc1 (configuration not stated) | -17.2 | 6.0 | -38.2 | 11.8 | 0.1 | 3.0 | · | · | · | ·
COc1cccc(OCCn2cc(C(=O)c3ccco3)c3ccccc32)c1 | 18.7 | -7.3 | 70.3* | -8.1 | -4.0 | 8.2 | 22.5* | 46.0 | 5.0 | 7.1
CN(C1CCCCC1)S(=O)(=O)c1ccc(S(=O)(=O)N(CC(=O)Nc2ccccc2)C2CC2)cc1 | -12.5 | -3.5 | 57.8* | 5.7 | -2.0 | 5.1 | 25.9* | 40.7 | 9.0 | 9.7
S=c1[nH]nc(-c2cccnc2)n1/N=C/c1ccccc1 | -12.0 | -3.9 | -36.5 | 6.9 | -2.5 | 0.6 | · | · | · | ·
COc1cc(-c2cc3nc4ccccc4n3c(N)c2C#N)cc(OC)c1OC | 36.9* | 2.6 | 89.6* | -13.7 | -1.3 | 17.3 | 34.1* | 53.3* | 8.1 | 5.6
O=C1c2ccccc2NC(c2ccc(O)c(O)c2)N1c1ccccc1Cl (configuration not stated) | -4.9 | 1.0 | 0.0 | 3.3 | -3.9 | 1.7 | · | · | · | ·
Cc1ccccc1Cn1cccc1/C=C1/C(=N)N2C=CSC2=NC1=O | 11.4 | -2.2 | 61.7* | -4.2 | 0.0 | 10.0 | 32.5* | 42.8 | 5.2 | 5.7
Cc1c(C(=O)NCc2ccco2)oc2ccc(S(=O)(=O)N3CCC4(CC3)OCCO4)cc12 | -6.8 | 1.9 | 2.8 | 5.6 | 0.2 | 11.0 | · | · | · | ·
Nc1nc(-c2cc(O)ccc2[N+](=O)[O-])cc(-c2ccccc2)c1[N+](=O)[O-] | -22.7 | 0.8 | 48.9* | 22.5 | -2.1 | 14.2 | 24.0* | 39.9 | 5.6 | 3.1
CC(Oc1ccccc1Cl)C(=O)Nc1ccc(S(=O)(=O)N2CCN(C)CC2)cc1 (configuration not stated) | 12.2 | -2.2 | 8.6 | -2.2 | -4.6 | 7.3 | · | · | · | ·
COc1cccc(C(=O)N[C@H](C(=O)N2CCC[C@H]2C(=O)NCc2ccccc2)C(C)C)c1 | · | · | -13.4 | · | · | 0.0 | · | · | · | ·
COc1ccc(C(=O)N/N=C/c2ccc3cccc(OCc4ccccc4)c3n2)cc1 | 31.5* | -7.2 | 60.4* | -8.1 | 1.0 | 13.0 | 27.0* | 53.4* | 6.4 | 5.1
Cc1ccccc1Nc1nnc(SCc2cc(=O)n3ccsc3n2)s1 | -1.4 | 5.1 | 21.1 | 2.4 | -9.3 | 2.3 | · | · | · | ·
COc1cc(C(=O)OCCc2cc3ccccc3c(=O)o2)cc(OC)c1OC | 4.8 | 0.5 | 64.9* | -4.7 | -3.6 | 8.7 | 26.9* | 39.1 | 8.3 | 4.7
Cc1c(O)c(CN2CCCC2)cc2c3c(c(=O)oc12)CCC3 | -2.7 | -5.1 | -2.0 | -8.4 | -10.8 | -2.1 | · | · | · | ·
O=C(O)CNC(=O)/C(=C\c1cccc([N+](=O)[O-])c1)NC(=O)c1ccco1 | -10.2 | 3.1 | -16.4 | 3.4 | -1.1 | 1.1 | · | · | · | ·
SMILES | M1 antag | HTR2A ag | TAAR1 antagonist | M1 PAM | M1 ag | TAAR1 agonist | nonsel antag count | TAAR1 ant conf | Ga16 nonsel ag | TAAR1 ag counter
Cc1ccc2c(c1)-n1c(nc3cc(Cl)ccc3c1=O)C(CC(C)C)NC2=O (configuration not stated) | · | · | 21.7 | · | · | 6.9 | · | · | · | ·
Nc1c(C(=O)NCC2CCCO2)sc2nc3c(c(-c4ccco4)c12)CC/C3=C\c1ccco1 (configuration not stated) | -5.1 | 3.7 | 52.9* | 9.0 | -2.8 | 16.4 | -2.3 | 0.3 | 2.8 | 1.7
CN(CC(=O)Nc1ccc(F)cc1)C(=O)c1cc(-c2cccs2)nn1-c1ccccc1 | 11.2 | -1.8 | 69.1* | -8.3 | -4.3 | 6.3 | 27.7* | 44.8 | 6.1 | 7.6
COc1ccc(CN(C)C[C@H]2Oc3c(NC(=O)Nc4ccccc4)cccc3C(=O)N([C@H](C)CO)C[C@@H]2C)cc1 | 8.6 | -2.2 | 60.9* | -7.2 | -0.9 | 19.5 | 24.7* | 41.2 | 10.6 | 10.5
COCCN1Cc2cc(C(=O)OC)c3c(c2C1=O)c1cc(OC)ccc1n3C(=O)c1ccccc1 | · | · | 74.3* | · | · | 15.3 | 34.2* | 58.1* | 7.3 | 7.8
O=C1C=CC(=O)N1c1ccc2c(c1)Cc1cc(F)ccc1-2 | -9.2 | -1.0 | 48.3 | 1.6 | -6.0 | 13.9 | · | · | · | ·
C=CCN=C1NC(c2ccc(C(F)(F)F)cc2)C(C(=O)OC)=C(C)N1C (configuration not stated) | · | · | -2.3 | · | · | 2.2 | · | · | · | ·
